# Test results from ChEMBL document CHEMBL1138275, “Activity of sulfonium bisphosphonates on tumor cell lines” (J Med Chem, 2007).
# What was measured:
# SF-268 = test: Growth inhibition of human SF268 cells after 4 days by MTT assay; type: functional, cell-based; conditions: SF-268, 96 h
# Procedure, shortened: (§1)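 Cell lines from NCI, grown in RPMI-1640 with 2 mM L-glutamine and 10% FBS at 37 °C, 5% CO2, 100% humidity. Aqueous 0.01 M stocks, half-log serial dilutions in medium, typically 316 µM to 10 nM. 5000 cells/well exposed 4 days. MTT added for 2 h, detergent lysis, overnight dark at room temperature, A600 read. IC50 from rectangular hyperbolic fit of percent inhibition.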
# MCF7 = test: Growth inhibition of human MCF7 cells after 4 days by MTT assay; type: functional, cell-based; conditions: MCF7, 96 h
# NCI-H460 = test: Growth inhibition of human NCI-H460 cells after 4 days by MTT assay; type: functional, cell-based; conditions: NCI-H460, 96 h; procedure, shortened: as §1
# [1] = molecular target: T1, Farnesyl pyrophosphate synthase (Homo sapiens, UniProt P14324); test: Inhibition of human FPPS
# T1 sequence (P14324 whole entry): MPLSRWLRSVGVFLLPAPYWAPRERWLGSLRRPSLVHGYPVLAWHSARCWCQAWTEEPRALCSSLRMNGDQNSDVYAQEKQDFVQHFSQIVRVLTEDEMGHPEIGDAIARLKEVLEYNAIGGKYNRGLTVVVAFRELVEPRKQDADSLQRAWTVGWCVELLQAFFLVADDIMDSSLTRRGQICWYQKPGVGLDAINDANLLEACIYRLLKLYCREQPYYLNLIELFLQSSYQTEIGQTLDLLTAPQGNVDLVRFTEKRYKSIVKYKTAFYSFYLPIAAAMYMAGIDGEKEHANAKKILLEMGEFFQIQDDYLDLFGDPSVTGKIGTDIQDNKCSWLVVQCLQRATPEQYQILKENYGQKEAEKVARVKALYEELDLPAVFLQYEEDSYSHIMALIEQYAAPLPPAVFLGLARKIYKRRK
Compound,IC50 (MCF7; read-out: IC50) [µM],IC50 (MCF7; read-out: pIC50 (converted)) [µM],IC50 (NCI-H460; read-out: IC50) [µM],IC50 (NCI-H460; read-out: pIC50 (converted)) [µM],IC50 ([1]; read-out: IC50) [µM],IC50 ([1]; read-out: pIC50 (converted)) [µM],IC50 (SF-268; read-out: IC50) [µM],IC50 (SF-268; read-out: pIC50 (converted)) [µM]
CCC[S+](C)CC(P(=O)([O-])O)P(=O)(O)O (stereo unspecified),240,251,95.5,100,0.53,–,223,200
CCCCC[S+](C)CCC(O)(P(=O)([O-])O)P(=O)(O)O (stereo unspecified),389,398,200,200,–,–,196,200
CCC[S+](C)CCC(O)(P(=O)([O-])O)P(=O)(O)O (stereo unspecified),813,794,759,794,–,–,714,631
O=P([O-])(O)C(O)(CC[S+]1CCCC1)P(=O)(O)O (stereo unspecified),195,200,158,158,–,–,129,126
O=P([O-])(O)C(O)(C[S+]1CCCC1)P(=O)(O)O (stereo unspecified),100,100,126,126,–,–,101,100
C[S+](CCCOc1ccccc1)CCC(O)(P(=O)([O-])O)P(=O)(O)O (stereo unspecified),184,–,151,–,–,–,171,–
CCCCCCCCCC[S+](C)CC(P(=O)([O-])O)P(=O)(O)O (stereo unspecified),0.62,0.631,0.32,0.316,0.24,–,0.37,0.398
C[S+](CCc1ccccc1)CCC(O)(P(=O)([O-])O)P(=O)(O)O (stereo unspecified),251,–,183,–,–,–,198,–
C[S+](C)CC(O)(P(=O)([O-])O)P(=O)(O)O (stereo unspecified),200,200,191,200,1.03,–,171,158
O=P([O-])(O)C(O)(C[S+]1CCCCC1)P(=O)(O)O (stereo unspecified),302,316,209,200,–,–,240,251
O=P([O-])(O)C(O)(CC[S+]1CCCCC1)P(=O)(O)O (stereo unspecified),513,501,355,316,–,–,431,398
CCCCC[S+](C)CC(P(=O)([O-])O)P(=O)(O)O (stereo unspecified),224,–,128,–,1.08,–,189,–
O=P([O-])(O)C(O)(CC[S+]1CCC(c2ccccc2)C1)P(=O)(O)O (stereo unspecified),339,316,245,251,–,–,264,251

# The remaining compounds from weak to strong by IC50 (NCI-H460; read-out: IC50), led by results:
IC50 (MCF7; read-out: IC50) [µM],IC50 (MCF7; read-out: pIC50 (converted)) [µM],IC50 (NCI-H460; read-out: IC50) [µM],IC50 (NCI-H460; read-out: pIC50 (converted)) [µM],IC50 ([1]; read-out: IC50) [µM],IC50 ([1]; read-out: pIC50 (converted)) [µM],Compound,IC50 (SF-268; read-out: IC50) [µM],IC50 (SF-268; read-out: pIC50 (converted)) [µM]
258,–,95.1,–,9,–,C[S+](C)CCC(O)(P(=O)([O-])O)P(=O)(O)O (stereo unspecified),100,–
95.5,100,83.2,79.4,–,–,O=P([O-])(O)C(C[S+]1CCCC1)P(=O)(O)O (stereo unspecified),87.8,79.4
162,158,74.1,79.4,–,–,CCC[S+](C)CC(O)(P(=O)([O-])O)P(=O)(O)O (stereo unspecified),96.1,100
105,100,66.1,63.1,–,–,C[S+](CCCc1ccccc1)CCC(O)(P(=O)([O-])O)P(=O)(O)O (stereo unspecified),65.9,63.1
57.5,63.1,55,50.1,–,–,C[S+](CCCc1ccccc1)CC(P(=O)([O-])O)P(=O)(O)O (stereo unspecified),48.6,50.1
45.7,50.1,47.9,50.1,–,–,C[S+](CCCCc1ccccc1)CC(P(=O)([O-])O)P(=O)(O)O (stereo unspecified),43.9,39.8
32.4,31.6,25.7,25.1,–,–,CCCCCCCC[S+](C)CCC(O)(P(=O)([O-])O)P(=O)(O)O (stereo unspecified),20.3,20
21.4,20,23.4,25.1,–,–,C[S+](CCCCCc1ccccc1)CC(P(=O)([O-])O)P(=O)(O)O (stereo unspecified),17.9,15.8
93.3,100,16.6,15.8,–,–,C[S+](CCCOc1ccccc1)CC(O)(P(=O)([O-])O)P(=O)(O)O (stereo unspecified),34.5,31.6
17.8,15.8,13.8,12.6,–,–,C[S+](CCCc1ccccc1)CC(O)(P(=O)([O-])O)P(=O)(O)O (stereo unspecified),10.7,10
21.4,20,12.3,12.6,–,–,CCCCCCCC[S+](C)CC(P(=O)([O-])O)P(=O)(O)O (stereo unspecified),14.7,15.8
14.2,–,3.7,–,–,–,CCCCCCCCCCC[S+](C)CC(P(=O)([O-])O)P(=O)(O)O (stereo unspecified),3.7,–
2.8,–,3.4,–,–,–,CCCCCCCCCCCCC[S+](C)CC(P(=O)([O-])O)P(=O)(O)O (stereo unspecified),3.1,–
1.12,1,1.41,1.26,45.6,–,CCCCCCCCCCCCCCCC[S+](C)CC(P(=O)([O-])O)P(=O)(O)O (stereo unspecified),1.08,1
1.41,1.26,1.23,1.26,7.45,–,CCCCCCCCCCCCCCCCCC[S+](C)CC(P(=O)([O-])O)P(=O)(O)O (stereo unspecified),1.71,1.58
0.95,1,1.15,1.26,27.4,0.251,CCCCCCCCCCCCCCCCCCCC[S+](C)CC(P(=O)([O-])O)P(=O)(O)O (stereo unspecified),1.49,1.58
11,10,0.48,0.501,8.47,–,CCCCCCCCCCCCCC[S+](C)CC(P(=O)([O-])O)P(=O)(O)O (stereo unspecified),0.88,0.794
–,–,0.21,0.2,–,–,CCCCCCCCCCCC[S+](C)CC(P(=O)([O-])O)P(=O)(O)O (stereo unspecified),0.29,0.316
